Data as given in ChEMBL document CHEMBL1147846, “Synthetic 2',5'-dimethoxychalcones as G(2)/M arrest-mediated apoptosis-inducing agents and inhibitors of nitric oxide production in rat macrophages” (Eur J Med Chem, 2007).

Key:
A549 = assay: Cytotoxicity against human A549 cells by MTT microassay; format: functional, cell-based
How it was run: (§1)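 MTT microassay in cultured human tumour cells from ATCC. Compounds were dissolved in DMSO and diluted in culture medium to 0.1% DMSO. Controls received medium with 0.1% DMSO, and 5-fluorouracil was the positive control. IC50 is given as mean ± SD, n = 3.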

[1] = Cytotoxicity against human Hep 3B cells by MTT microassay; format: functional, cell-based, Hep 3B2; conditions: Hep3B; how it was run: as §1
HT-29 = assay: Cytotoxicity against human HT29 cells by MTT microassay; format: functional, cell-based; how it was run: as §1
MCF7 [2] = assay: Cytotoxicity against human MCF7 cells by MTT microassay; format: functional, cell-based; how it was run: as §1
[3] = Inhibition of beta-glucuronidase release from rat mast cells; format: functional; design: Inhibition: concentration or dose not given beside the values; conditions: for IC50: Rattus norvegicus
[4] = Inhibition of histamine release from rat mast cells; format: functional; design: Inhibition: concentration or dose not given beside the values; conditions: for IC50: Rattus norvegicus
Neutrophil [5] = assay: Inhibition of 1 uM fMLP-stimulated beta-Glucuronidase release from rat neutrophils; format: functional, cell-based; conditions: for IC50: Rattus norvegicus, Neutrophil
How it was run: (§2)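 Rat neutrophils were stimulated with fMLP plus cytochalasin B, and β-glucuronidase and lysozyme release were measured. Trifluoperazine was the positive control. IC50 is mean ± SD, n = 3; where IC50 exceeds 30, % inhibition at 30 is shown.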

Neutrophil [6] = assay: Inhibition of 5 ug/ml CB-stimulated Lysozyme release from rat neutrophils; format: functional, cell-based; conditions: for IC50: Rattus norvegicus, Neutrophil; how it was run: as §2
Neutrophil [7] = assay: Inhibition of 0.3 uM fMLP-stimulated superoxide anion generation in rat neutrophils; format: functional, cell-based; conditions: for IC50: Rattus norvegicus, Neutrophil
How it was run: (§3)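 Rat neutrophils, with superoxide anion generation triggered by either fMLP combined with cytochalasin B or by PMA (3 nM).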

Neutrophil [8] = assay: Inhibition of 3 nM PMA-stimulated superoxide anion generation in rat neutrophils; format: functional, cell-based; conditions: for IC50: Rattus norvegicus, Neutrophil; how it was run: as §3
RAW [9] = assay: Inhibition of 1ug/ml LPS-stimulated nitirc oxide accumulation in RAW 264 cells after 24 hrs; format: functional, cell-based, Mus musculus; conditions: for IC50: Mus musculus, RAW, 24 h
How it was run: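 RAW 264.7 cells were activated with LPS for 24 h. NO was measured as nitrite accumulated in the medium, by Griess reaction. 1400W was the positive control. Results are mean ± SD, n = 3.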

RAW [10] = assay: Inhibition of 1 ug/ml LPS-stimulated TNFalpha accumulation in RAW 264 cells after 24 hrs; format: functional, cell-based, Mus musculus; conditions: for IC50: Mus musculus, RAW, 24 h
How it was run: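 RAW 264.7 cells were activated with LPS, and TNF-α formation in the culture medium was measured. Genistein was the positive control. Results are mean ± SD, n = 3.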

MCF7 [11] = assay: Induction of apoptosis in MCF7 cells assessed as subG1-phase accumulation at 8.7 uM after 24 hrs; format: functional, Homo sapiens
How it was run: (§4)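 MCF-7 cells were exposed to compound and washed with PBS at each time point. They were fixed in 4% paraformaldehyde/PBS (pH 7.4) for 30 min at room temperature, then permeabilized in 0.1% Triton X-100/0.1% sodium citrate for 2 min at 4 °C. PI staining followed for 30 min at 37 °C. FACScan flow cytometry counted ≥5000 cells. Apoptosis is the sub-G1 DNA fraction; controls received medium; three independent experiments.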

MCF7 [12] = assay: Induction of apoptosis in MCF7 cells assessed as subG1-phase accumulation at 8.7 uM after 48 hrs; format: functional, Homo sapiens; how it was run: as §4
MCF7 [13] = assay: Induction of apoptosis in MCF7 cells assessed as subG1-phase accumulation at 8.7 uM after 72 hrs; format: functional, Homo sapiens; how it was run: as §4
MCF7 [14] = assay: Induction of apoptosis in MCF7 cells assessed as subG1-phase accumulation at 34.7 uM after 24 hrs; format: functional, Homo sapiens; how it was run: as §4
MCF7 [15] = assay: Induction of apoptosis in MCF7 cells assessed as subG1-phase accumulation at 34.7 uM after 48 hrs; format: functional, Homo sapiens; how it was run: as §4
MCF7 [16] = assay: Induction of apoptosis in MCF7 cells assessed as subG1-phase accumulation at 34.7 uM after 72 hrs; format: functional, Homo sapiens; how it was run: as §4
MCF7 [17] = assay: Induction of apoptosis in MCF7 cells assessed as subG1-phase accumulation at 52 uM after 24 hrs; format: functional, Homo sapiens; how it was run: as §4
MCF7 [18] = assay: Induction of apoptosis in MCF7 cells assessed as subG1-phase accumulation at 52 uM after 48 hrs; format: functional, Homo sapiens; how it was run: as §4
MCF7 [19] = assay: Induction of apoptosis in MCF7 cells assessed as subG1-phase accumulation at 52 uM after 72 hrs; format: functional, Homo sapiens; how it was run: as §4

SMILES	IC50 (A549) [µM]	IC50 [1] [µM]	IC50 (HT-29) [µM]	IC50 (MCF7 [2]) [µM]	IC50 [3] [µM]	IC50 ([4]; read-out: IC50) [µM]	IC50 (Neutrophil [5]) [µM]	IC50 (Neutrophil [6]) [µM]	IC50 (Neutrophil [7]) [µM]	Inhibition (Neutrophil [8]) [%]	IC50 (Neutrophil [8]) [µM]	IC50 (RAW [9]) [µM]	IC50 (RAW [10]) [µM]	further results
COc1ccc(OC)c(C(=O)/C=C/c2cccs2)c1	11	8.4	13.3	3.8	> 30	> 30	> 30	14.6	> 30	7.9	> 30	> 10	> 30	Inhibition [3]: -4.6%; Inhibition [4]: 0.8%; Inhibition (Neutrophil [5]): 38.5%; Inhibition (Neutrophil [7]): 47.2%; Inhibition (RAW [9]): 49.8%; Inhibition (RAW [10]): 5.9%
COc1ccc(OC)c(C(=O)/C=C/c2ccsc2)c1	3.8	5.7	5.3	3.7	–	–	–	–	–	–	–	–	–	–
COc1ccc(OC)c(C(=O)/C=C/c2ccco2)c1	27.9	19	24.8	10.5	18.4	> 30	6.2	8.3	3	49.1	> 30	5.7	4.6	–
COc1ccc(OC)c(C(=O)/C=C/c2ccoc2)c1	22.1	12	21.3	18.2	–	–	–	–	–	–	–	–	–	–
COc1ccc(OC)c(C(=O)/C=C/c2ccc(C)o2)c1	51.5	26.5	43	10.3	> 30	–	22.2	17.8	> 30	39	> 30	> 10	> 10	Inhibition [3]: 12.7%; Inhibition [4]: 17.5%; IC50 [4]: > 30 µM; Inhibition (Neutrophil [7]): 48.1%; Inhibition (RAW [9]): 29.5%; Inhibition (RAW [10]): -10.5%
COc1ccc(OC)c(C(=O)/C=C/c2ccc(C)s2)c1	4.5	3.4	1.8	2.6	> 30	> 30	> 30	> 30	> 30	-11.9	> 30	6.7	> 30	Activity (MCF7 [11]): 7.52%; Activity (MCF7 [12]): 16.39%; Activity (MCF7 [13]): 41.61%; Activity (MCF7 [14]): 4.05%; Activity (MCF7 [15]): 18.68%; Activity (MCF7 [16]): 62.4%; Activity (MCF7 [17]): 5.09%; Activity (MCF7 [18]): 21.23%; Activity (MCF7 [19]): 63.79%; Inhibition [3]: -2.7%; Inhibition [4]: 43.5%; Inhibition (Neutrophil [5]): 45.6%; Inhibition (Neutrophil [6]): 37.4%; Inhibition (Neutrophil [7]): 49.1%; Inhibition (RAW [10]): 46%
COc1ccc(OC)c(C(=O)/C=C/c2sccc2C)c1	22.2	16.7	19.4	7.6	–	–	–	–	–	–	–	–	–	–
COc1ccc(OC)c(C(=O)/C=C/c2ccc(OC/C=C/c3ccccc3)cc2)c1	39.8	17.3	26.3	19	> 30	> 30	> 30	> 30	> 10	4.1	> 10	> 30	> 30	Inhibition [3]: -11.2%; Inhibition [4]: 0.3%; Inhibition (Neutrophil [5]): 18.8%; Inhibition (Neutrophil [6]): 33.1%; Inhibition (Neutrophil [7]): -71.9%; Inhibition (RAW [9]): 27.9%; Inhibition (RAW [10]): 15%
COc1ccc(OC)c(C(=O)/C=C/c2ccc(OC(=O)/C=C/c3ccc(C)cc3)cc2)c1	29.7	29	16.4	12.6	–	–	–	–	–	–	–	–	–	–
COc1ccc(/C=C/C(=O)Oc2ccc(/C=C/C(=O)c3cc(OC)ccc3OC)cc2)cc1	60.4	42.6	23	4.1	–	–	–	–	–	–	–	–	–	–
COc1ccc(OC)c(C(=O)/C=C/c2ccc(Br)o2)c1	14.9	11	15.2	11	> 30	> 30	> 30	> 30	19.7	-2.2	> 30	12.8	> 30	Inhibition [3]: -13.3%; Inhibition [4]: 6.3%; Inhibition (Neutrophil [5]): 36.9%; Inhibition (Neutrophil [6]): 33.4%; Inhibition (RAW [10]): 35.6%
COc1ccc(OC)c(C(=O)/C=C/c2ccc(OC(=O)/C=C/c3cc(OC)c(OC)c(OC)c3)cc2)c1	36.7	23.2	23.8	6.4	–	–	–	–	–	–	–	–	–	–
CC(=N)NCc1cccc(CN)c1 [1400W]	–	–	–	–	–	–	–	–	–	–	–	5.2	–	–
CC(=O)O[C@H](CC=C(C)C)C1=CC(=O)c2c(O)ccc(O)c2C1=O [ACETYLSHIKONIN]	–	–	–	–	2.2	2	–	–	–	–	–	–	–	–
c1ccc2c(c1)[I+]c1ccccc1-2 [DIPHENYLENEIODONIUM CHLORIDE]	–	–	–	–	–	–	–	–	5.8	–	3.3	–	–	–
O=c1[nH]cc(F)c(=O)[nH]1 [FLUOROURACIL]	3.1	0.6	0.6	1.5	–	–	–	–	–	–	–	–	–	–
O=c1c(-c2ccc(O)cc2)coc2cc(O)cc(O)c12 [GENISTEIN]	–	–	–	–	–	–	–	–	–	–	–	–	18.1	–
CN1CCN(CCCN2c3ccccc3Sc3ccc(C(F)(F)F)cc32)CC1 [TRIFLUOPERAZINE]	–	–	–	–	–	–	13.2	12.7	–	–	–	–	–	–
